Results from ChEMBL document CHEMBL1914416, “Discovery of pyridine-2-ones as novel class of multidrug resistance (MDR) modulators: first structure-activity relationships” (Bioorg Med Chem, 2011).

Assays:
[1] = target: T1, ATP-dependent translocase ABCB1 (Homo sapiens, UniProt P08183); experiment: Reversal of human MDR1-mediated rhodamine 123 uptake in mouse L5178Y cells assessed as fluorescence activity ratio at 1 µM by flow cytometry relative to non p-gp expressing parental cell line
[2] = target: T1, ATP-dependent translocase ABCB1; experiment: Reversal of human MDR1-mediated rhodamine 123 uptake in mouse L5178Y cells assessed as fluorescence activity ratio at 10 mM by flow cytometry relative to non p-gp expressing parental cell line; assay type: cell-based; conditions: in the assay text read “10 µM” for “10 mM”
Method in brief: (§1)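 Mouse T-lymphoma L5178Y parental and retrovirally transfected P-gp-expressing L5178Y mdr cells were grown in McCoy's 5A with 10% heat-inactivated horse serum and 2 mM L-glutamine; the mdr line was precultured with 60 ng/mL colchicine. Cells (2 × 10^6/mL, serum-free) were preincubated with inhibitor 10 min at rt, then given rhodamine 123 for 20 min at 37 °C. They were washed twice and resuspended in PBS. Uptake was read by flow cytometry (1 × 10^4 cells). FAR is the mdr/parental quotient, each corrected by inhibitor-free controls.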

[3] = target: T1, ATP-dependent translocase ABCB1; experiment: Reversal of human MDR1-mediated rhodamine 123 uptake in mouse L5178Y cells assessed as fluorescence activity ratio at 20 umol by flow cytometry relative to non p-gp expressing parental cell line; assay type: cell-based
Method in brief: as §1

[4] = tested on: L5178Y; experiment: Cytotoxicity against mouse L5178Y cells at 20 umol by flow cytometric analysis; assay type: cell-based

T1 sequence (P08183 whole entry): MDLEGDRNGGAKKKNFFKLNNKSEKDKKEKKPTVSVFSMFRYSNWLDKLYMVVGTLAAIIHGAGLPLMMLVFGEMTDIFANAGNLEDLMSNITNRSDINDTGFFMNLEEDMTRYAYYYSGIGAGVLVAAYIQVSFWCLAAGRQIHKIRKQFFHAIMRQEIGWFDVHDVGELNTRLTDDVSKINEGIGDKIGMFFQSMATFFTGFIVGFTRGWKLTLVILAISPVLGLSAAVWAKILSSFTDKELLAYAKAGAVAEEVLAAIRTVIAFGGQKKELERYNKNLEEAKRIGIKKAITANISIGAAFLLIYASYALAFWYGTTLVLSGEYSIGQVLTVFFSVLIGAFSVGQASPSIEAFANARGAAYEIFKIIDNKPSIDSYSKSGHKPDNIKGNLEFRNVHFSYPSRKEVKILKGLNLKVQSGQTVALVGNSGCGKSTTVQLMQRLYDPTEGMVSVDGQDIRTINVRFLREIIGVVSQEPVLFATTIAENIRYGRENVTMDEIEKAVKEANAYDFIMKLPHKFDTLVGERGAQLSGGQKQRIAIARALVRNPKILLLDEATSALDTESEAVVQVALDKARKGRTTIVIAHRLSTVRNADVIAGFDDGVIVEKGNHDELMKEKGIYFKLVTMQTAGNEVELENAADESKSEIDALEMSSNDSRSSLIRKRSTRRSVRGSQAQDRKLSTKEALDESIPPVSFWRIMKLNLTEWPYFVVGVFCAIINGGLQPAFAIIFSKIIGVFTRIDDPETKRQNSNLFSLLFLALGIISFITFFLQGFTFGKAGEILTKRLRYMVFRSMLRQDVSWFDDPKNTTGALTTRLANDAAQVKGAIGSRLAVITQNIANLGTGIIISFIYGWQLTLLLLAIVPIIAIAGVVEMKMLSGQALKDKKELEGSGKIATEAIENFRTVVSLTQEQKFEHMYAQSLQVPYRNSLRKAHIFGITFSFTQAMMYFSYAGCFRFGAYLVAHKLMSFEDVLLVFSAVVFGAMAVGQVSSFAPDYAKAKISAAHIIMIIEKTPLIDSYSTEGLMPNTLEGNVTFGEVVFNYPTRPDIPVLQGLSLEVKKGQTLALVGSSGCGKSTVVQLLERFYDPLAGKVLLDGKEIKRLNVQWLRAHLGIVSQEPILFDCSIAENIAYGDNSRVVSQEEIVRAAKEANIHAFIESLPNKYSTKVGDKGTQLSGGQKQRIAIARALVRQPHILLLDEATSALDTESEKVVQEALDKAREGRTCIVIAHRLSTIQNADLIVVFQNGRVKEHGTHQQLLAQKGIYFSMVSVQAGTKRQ

| SMILES | Ratio [1] | Ratio [2] | Ratio [3] | Activity [4] |
| --- | --- | --- | --- | --- |
| COC(=O)c1c(-c2ccc(OC)cc2)ccn(Cc2ccccc2)c1=O | 0.94 | 1.91 | – | – |
| N#Cc1c(-c2ccccc2)ccn(Cc2ccccc2)c1=O | 0.99 | 1.71 | – | – |
| N#Cc1c(Cc2ccccc2)ccn(Cc2ccccc2)c1=O | 1.06 | 1.63 | – | – |
| Cc1ccccc1-c1ccn(Cc2ccccc2)c(=O)c1C#N | 1.05 | 1.83 | – | – |
| Cc1ccc(-c2ccn(Cc3ccccc3)c(=O)c2C#N)cc1 | 0.98 | 1.56 | – | – |
| COc1ccccc1-c1ccn(Cc2ccccc2)c(=O)c1C#N | 1.29 | 2.16 | 3.3 | Non-toxic |
| COc1ccc(-c2ccn(Cc3ccccc3)c(=O)c2C#N)cc1 | 1.05 | 1.35 | – | Non-toxic |
| O=C(OCc1ccccc1)c1c(-c2ccccc2)ccn(Cc2ccccc2)c1=O | 1.22 | 2.59 | – | – |
| COc1ccc(CCN(C)CCCC(C#N)(c2ccc(OC)c(OC)c2)C(C)C)cc1OC (centres undefined) [VERAPAMIL] | 0.89 | 2.94 | – | – |

The next lines start with results.

| Ratio [1] | Ratio [2] | Ratio [3] | SMILES | Activity [4] |
| --- | --- | --- | --- | --- |
| 1.06 | 1.74 | – | COC(=O)c1c(-c2ccccc2)ccn(Cc2ccccc2)c1=O | – |
| 1.09 | 1.68 | – | COC(=O)c1c(Cc2ccccc2)ccn(Cc2ccccc2)c1=O | – |
| 1.1 | 1.51 | – | COC(=O)c1c(-c2ccccc2C)ccn(Cc2ccccc2)c1=O | – |
| 0.94 | 1.75 | – | COC(=O)c1c(-c2ccc(C)cc2)ccn(Cc2ccccc2)c1=O | – |
